Measured values as given in ChEMBL document CHEMBL1157465, “Design, synthesis, and biological evaluation of novel 3-aryl-4-(1H-indole-3yl)-1,5-dihydro-2H-pyrrole-2-ones as vascular endothelial growth factor receptor (VEGF-R) inhibitors” (J Med Chem, 2008).

Molecular target: Ephrin type-B receptor 4 (Homo sapiens, UniProt P54760)
Test: Inhibition of human recombinant EPHB4
Summary of the method: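 Recombinant human tyrosine kinases (EPHB4, TIE2, VEGF-R2, VEGF-R3), expressed in Sf9 insect cells as GST- or His-fusions, with poly(Glu,Tyr) 4:1 as substrate. Conditions: 1 µM [γ-33P]ATP, pH 7.5 HEPES buffer with Mg/Mn, DTT and vanadate, 30 °C for 80 min, 1% DMSO. Ten concentrations were tested and IC50 came from scintillation counting of incorporated 33P.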

Ephrin type-B receptor 4, sequence (P54760 whole entry): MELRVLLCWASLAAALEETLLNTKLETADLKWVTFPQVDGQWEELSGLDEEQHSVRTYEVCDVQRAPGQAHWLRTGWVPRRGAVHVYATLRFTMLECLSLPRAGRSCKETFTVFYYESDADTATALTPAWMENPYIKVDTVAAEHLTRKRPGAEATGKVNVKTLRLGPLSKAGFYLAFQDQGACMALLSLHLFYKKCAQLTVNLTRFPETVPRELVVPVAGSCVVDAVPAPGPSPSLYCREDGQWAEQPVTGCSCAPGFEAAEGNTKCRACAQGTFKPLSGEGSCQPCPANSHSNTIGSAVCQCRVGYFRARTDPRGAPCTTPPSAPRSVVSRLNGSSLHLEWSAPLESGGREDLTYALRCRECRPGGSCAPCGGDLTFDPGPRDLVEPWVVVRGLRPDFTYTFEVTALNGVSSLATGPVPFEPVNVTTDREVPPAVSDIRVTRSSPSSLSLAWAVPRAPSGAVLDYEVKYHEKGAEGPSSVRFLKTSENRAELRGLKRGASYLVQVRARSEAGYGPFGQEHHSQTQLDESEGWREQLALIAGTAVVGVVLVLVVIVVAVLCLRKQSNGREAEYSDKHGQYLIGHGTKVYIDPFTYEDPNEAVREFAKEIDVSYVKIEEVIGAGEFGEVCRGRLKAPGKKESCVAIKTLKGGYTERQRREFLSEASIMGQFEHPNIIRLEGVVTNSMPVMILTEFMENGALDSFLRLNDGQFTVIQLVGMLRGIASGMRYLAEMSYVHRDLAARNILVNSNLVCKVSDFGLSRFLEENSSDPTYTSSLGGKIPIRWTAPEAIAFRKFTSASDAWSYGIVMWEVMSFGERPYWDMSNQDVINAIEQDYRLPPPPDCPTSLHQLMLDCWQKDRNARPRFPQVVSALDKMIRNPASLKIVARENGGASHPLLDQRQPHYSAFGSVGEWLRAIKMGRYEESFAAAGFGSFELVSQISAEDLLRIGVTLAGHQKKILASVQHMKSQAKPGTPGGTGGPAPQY

Work on `COc1cc(C2=C(c3cn(COC(C)(C)C)c4ccccc34)CNC2=O)cc(OC)c1OC` yielded an IC50 of 20 µM.
